{
  "source": "ChEMBL document CHEMBL1141482",
  "about": "“Selective, high affinity A(2B) adenosine receptor antagonists: N-1 monosubstituted 8-(pyrazol-4-yl)xanthines” (Bioorg Med Chem Lett, 2008)",
  "key": {"Homo sapiens [1]": {"species_on_record": "Homo sapiens", "assay": "Selectivity for human A2B receptor over human A3 receptor"}, "Adenosine receptor A3": {"target": "T1, Adenosine receptor A3 (Homo sapiens, UniProt P0DMS8)", "T1 sequence (P0DMS8 whole entry)": "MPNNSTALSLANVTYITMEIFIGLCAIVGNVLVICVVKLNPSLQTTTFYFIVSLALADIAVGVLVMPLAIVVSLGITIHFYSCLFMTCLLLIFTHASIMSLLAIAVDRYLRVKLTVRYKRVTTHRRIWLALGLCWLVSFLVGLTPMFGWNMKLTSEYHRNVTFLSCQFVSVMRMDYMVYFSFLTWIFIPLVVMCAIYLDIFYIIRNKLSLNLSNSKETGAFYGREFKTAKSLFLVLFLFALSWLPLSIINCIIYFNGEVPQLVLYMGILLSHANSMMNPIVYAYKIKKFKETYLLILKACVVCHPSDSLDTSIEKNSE", "assay": "Displacement of [125I]-AB-MECA from human A3 receptor expressed in CHO cells", "assay_type": "cell-based", "outline": "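A3 binding: competition for sites labeled by 125I-AB-MECA using CHO cells expressing the A3 receptor.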"}, "Homo sapiens [2]": {"species_on_record": "Homo sapiens", "assay": "Selectivity for human A2B receptor over human A2A receptor"}, "Adenosine receptor A2b": {"target": "T2, Adenosine receptor A2b (Homo sapiens, UniProt P29275)", "T2 sequence (P29275 whole entry)": "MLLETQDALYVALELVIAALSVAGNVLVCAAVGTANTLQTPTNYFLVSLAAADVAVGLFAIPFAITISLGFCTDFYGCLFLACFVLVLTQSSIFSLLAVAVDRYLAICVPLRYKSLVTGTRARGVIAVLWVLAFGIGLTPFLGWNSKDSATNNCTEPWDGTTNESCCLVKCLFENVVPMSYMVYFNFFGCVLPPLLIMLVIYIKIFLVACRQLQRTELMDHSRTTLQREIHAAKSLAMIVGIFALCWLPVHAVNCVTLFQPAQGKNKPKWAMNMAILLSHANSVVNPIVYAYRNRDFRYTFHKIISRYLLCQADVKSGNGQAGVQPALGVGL", "assay": "Displacement of [3H]-ZM241385 from human A2B receptor expressed in HEK293 cell membranes", "outline": "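Membranes from HEK cells expressing A2B; binding sites labeled with 3H-ZM241385 at 14 nM and displaced competitively.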"}, "Adenosine receptor A1": {"target": "T3, Adenosine receptor A1 (Homo sapiens, UniProt P30542)", "T3 sequence (P30542 whole entry)": "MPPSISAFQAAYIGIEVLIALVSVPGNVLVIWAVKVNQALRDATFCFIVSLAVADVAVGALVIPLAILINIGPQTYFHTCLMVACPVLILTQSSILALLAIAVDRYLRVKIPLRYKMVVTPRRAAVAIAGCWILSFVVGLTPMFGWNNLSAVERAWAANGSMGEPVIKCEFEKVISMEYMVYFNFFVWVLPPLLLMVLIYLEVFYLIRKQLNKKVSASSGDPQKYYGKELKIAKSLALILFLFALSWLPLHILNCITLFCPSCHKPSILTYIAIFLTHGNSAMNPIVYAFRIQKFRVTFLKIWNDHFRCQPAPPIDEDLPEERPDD", "assay": "Displacement of [3H]-CPX from human A1 receptor expressed in CHO cell membranes", "outline": "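Competitive binding on membranes prepared from A1-expressing CHO cells, radioligand 3H-CPX at 0.5 nM.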"}, "Adenosine receptor A2a": {"target": "Adenosine receptor A2a (Homo sapiens, UniProt P29274)", "sequence (P29274 whole entry)": "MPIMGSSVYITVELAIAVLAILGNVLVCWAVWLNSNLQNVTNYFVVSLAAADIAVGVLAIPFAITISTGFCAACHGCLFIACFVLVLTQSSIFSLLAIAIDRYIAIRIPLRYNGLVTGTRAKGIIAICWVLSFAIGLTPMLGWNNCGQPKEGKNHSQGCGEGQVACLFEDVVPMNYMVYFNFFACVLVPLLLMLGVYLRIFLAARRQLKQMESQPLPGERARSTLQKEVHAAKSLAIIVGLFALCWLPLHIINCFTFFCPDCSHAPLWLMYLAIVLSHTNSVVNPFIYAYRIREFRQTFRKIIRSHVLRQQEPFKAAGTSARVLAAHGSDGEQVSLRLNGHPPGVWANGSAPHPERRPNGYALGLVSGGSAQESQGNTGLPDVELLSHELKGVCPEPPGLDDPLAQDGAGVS", "assay": "Displacement of [3H]ZM241385 from human A2A receptor expressed in HEK293 cell membranes", "outline": "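A2A affinity by competition with 3H-ZM241385 (2 nM) for binding sites in membranes from HEK-A2A cells.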"}, "Homo sapiens [3]": {"species_on_record": "Homo sapiens", "assay": "Selectivity for human A2B receptor over human A1 receptor"}},
  "data": [
    {"molecule": "CCCn1c(=O)[nH]c2nc(-c3cnn(Cc4noc(-c5ccccc5)n4)c3)[nH]c2c1=O", "values": [
      {"measurement": "Ratio Ki", "setting": "Homo sapiens [1]", "result": "> 600"},
      {"measurement": "Ki", "setting": "Adenosine receptor A3", "result": "> 9", "unit": "µM"},
      {"measurement": "Ratio Ki", "setting": "Homo sapiens [2]", "result": "> 300"},
      {"measurement": "Ki", "setting": "Adenosine receptor A2b", "result": 0.015, "unit": "µM"},
      {"measurement": "Ki", "setting": "Adenosine receptor A1", "result": 3.5, "unit": "µM"},
      {"measurement": "Ki", "setting": "Adenosine receptor A2a", "result": "> 5", "unit": "µM"},
      {"measurement": "Ratio Ki", "setting": "Homo sapiens [3]", "result": 200}
    ]}
  ]
}
